{"data": "Measured values collected from several papers", "BRAF V600E": "Serine/threonine-protein kinase B-raf (BRAF, Homo sapiens, UniProt P15056, V600E)", "NPY1R": "Neuropeptide Y receptor type 1 (NPY1R, Homo sapiens, UniProt P25929)", "DRD2": "D(2) dopamine receptor (DRD2, Homo sapiens, UniProt P14416)", "ADORA3": "Adenosine receptor A3 (ADORA3, Homo sapiens, UniProt P0DMS8)", "Blk": "Tyrosine-protein kinase Blk (Blk, Mus musculus, UniProt P16277)", "PARP16": "Protein mono-ADP-ribosyltransferase PARP16 (PARP16, Homo sapiens, UniProt Q8N5Y8)", "note": "Protocols differ between the studies behind these lines."}
{"Structure (SMILES)": "Cc1ccc(C(CS(=O)(=O)c2ccccc2)=NNc2nc(-c3ccc(OCCCCOc4ccc(-c5csc(NN=C(CS(=O)(=O)c6ccccc6)c6ccc(C)cc6)n5)cc4)cc3)cs2)cc1", "target": "BRAF V600E", "test": "enzyme activity, inhibitor, ATP luminescence", "conditions": "0.1 µM", "inhibition [%]": 57}
{"Structure (SMILES)": "Oc1cccc(Nc2nc(-c3ccc(F)cc3F)cs2)c1", "target": "NPY1R", "test": "cell-free assay", "conditions": "10 µM", "inhibition [%]": -16.2}
{"Structure (SMILES)": "O=C(CCN1CCC(O)(c2ccc(F)cc2)C1)c1ccc2c(c1)OCCO2 (stereo not shown)", "target": "DRD2", "test": "enzyme activity, inhibitor", "conditions": "10 µM", "inhibition [%]": 41.3}
{"Structure (SMILES)": "COc1cc(NC(C)=O)c(Cl)cc1C(=O)Nc1nccs1", "target": "NPY1R", "test": "cell-free assay", "conditions": "10 µM", "inhibition [%]": 6}
{"Structure (SMILES)": "CCCCN1CCCn2c1nc1c2c(=O)n(C)c(=O)n1C", "target": "ADORA3", "test": "ligand displacement, radioligand", "conditions": "10 µM, cell membranes", "inhibition [%]": 12}
{"Structure (SMILES)": "Cc1ccc(C(CS(=O)(=O)c2ccccc2)=NNC2=NC(=O)C(=NNc3ccccc3)S2)cc1", "target": "BRAF V600E", "test": "enzyme activity, inhibitor, ATP luminescence", "conditions": "10 µM", "inhibition [%]": 89}
{"Structure (SMILES)": "Cn1cnc(Br)c1C1=CN(c2ncnc3[nH]cnc23)CCS1", "target": "Serine/threonine-protein kinase Nek5 (NEK5, Homo sapiens, UniProt Q6P3R8)", "test": "enzyme activity, inhibitor, radiometric", "conditions": "50 nM", "inhibition [%]": 18.7}
{"Structure (SMILES)": "Cc1ccc(C(CS(=O)(=O)c2ccccc2)=NN=C2N=C(c3ccc(Br)cc3)CS2)cc1", "target": "BRAF V600E", "test": "enzyme activity, inhibitor, ATP luminescence", "conditions": "0.1 µM", "inhibition [%]": 61}
{"Structure (SMILES)": "CCCCn1c(=O)c2[nH]c(C34CC5CC(CC3C5)C4)nc2n(CCCO)c1=O", "target": "ADORA3", "test": "ligand displacement, radioligand", "conditions": "10 µM, cell membranes", "inhibition [%]": 39}
{"Structure (SMILES)": "CNC(=O)c1cc(Oc2ccc(NC(=O)Nc3ccc(Cl)c(C(F)(F)F)c3)cc2)ccn1", "target": "Blk", "test": "enzyme activity, inhibitor", "conditions": "10 µM", "inhibition [%]": 51}
{"Structure (SMILES)": "CC(=O)N[C@H]1CSSC[C@@H](C(=O)N[C@@H](Cc2c[nH]c3ccccc23)C(N)=O)NC(=O)[C@@H](Cc2ccccc2)NC(=O)[C@H](CCCNC(=N)N)NC1=O", "target": "Melanocortin receptor 3 (MC3R, Homo sapiens, UniProt P41968)", "test": "ligand displacement, radioligand", "conditions": "10 µM, 40 min", "inhibition [%]": 45}
{"Structure (SMILES)": "O=C(CSc1nc2nccnc2c(=O)n1CCc1ccccc1)Nc1nccs1", "target": "Phosphatidylinositol 4-kinase type 2-alpha (PI4K2A, Homo sapiens, UniProt Q9BTU6)", "test": "enzyme activity, inhibitor", "conditions": "10 µM", "inhibition [%]": 9}
{"Structure (SMILES)": "CCN(CC)c1ccc(C2Nc3ccc(C(=O)c4ccccc4)cc3NC3=C2C(=O)CC(C)(C)C3)cc1 (stereo not shown)", "target": "5-hydroxytryptamine receptor 1E (HTR1E, Homo sapiens, UniProt P28566)", "test": "ligand displacement, radioligand", "conditions": "10 µM", "inhibition [%]": 5}
{"Structure (SMILES)": "COCCOc1ccc(N2CCN(CCn3ncc4c3nc(N)n3nc(-c5ccco5)nc43)CC2)cc1", "target": "ADORA3", "test": "ligand displacement, radioligand", "conditions": "10 µM, cell membranes", "inhibition [%]": 35}
{"Structure (SMILES)": "NC(=S)NN=C(CS(=O)(=O)c1ccccc1)c1ccc(F)cc1", "target": "BRAF V600E", "test": "enzyme activity, inhibitor, ATP luminescence", "conditions": "10 µM", "inhibition [%]": 92}
{"Structure (SMILES)": "CCCCCC(C)N1CCCn2c1nc1c2c(=O)n(C)c(=O)n1C (stereo not shown)", "target": "ADORA3", "test": "ligand displacement, radioligand", "conditions": "10 µM, cell membranes", "inhibition [%]": 32}
{"Structure (SMILES)": "Cc1ccc(C(C)C)c(OCC(O)CN2CCN(c3ccccc3F)CC2)c1 (stereo not shown)", "target": "DRD2", "test": "enzyme activity, inhibitor", "conditions": "10 µM", "inhibition [%]": 32.3}
{"Structure (SMILES)": "CCCC(C)N1CCCn2c1nc1c2c(=O)n(C)c(=O)n1C (stereo not shown)", "target": "ADORA3", "test": "ligand displacement, radioligand", "conditions": "10 µM, cell membranes", "inhibition [%]": 17}
{"Structure (SMILES)": "CN(C)C1CCN(CC#Cc2nn(C3CCCC3)c3nc(NCc4ccccc4)ncc23)C1 (stereo not shown)", "target": "Ephrin type-B receptor 2 (EPHB2, Homo sapiens, UniProt P29323)", "test": "enzyme activity, inhibitor, FRET", "conditions": "10 µM", "inhibition [%]": 31}
{"Structure (SMILES)": "Nc1ncnc2[nH]cnc12", "target": "ADORA3", "test": "ligand displacement, radioligand", "conditions": "30 µM, cell membranes", "inhibition [%]": 13}
{"Structure (SMILES)": "O=C1CC(N2CCN(Cc3ccccc3)CC2)C(=O)N1c1ccc2c(c1)OCCO2 (stereo not shown)", "target": "DRD2", "test": "enzyme activity, inhibitor", "conditions": "10 µM", "inhibition [%]": 34.1}
{"Structure (SMILES)": "O=C(c1ccc(Cl)cc1)N(Cc1ccccc1)C1CCCCC1", "target": "NPY1R", "test": "cell-free assay", "conditions": "10 µM", "inhibition [%]": -13.6}
{"Structure (SMILES)": "COc1ccc(-c2csc(NN=C(CS(=O)(=O)c3ccccc3)c3ccc(F)cc3)n2)cc1", "target": "BRAF V600E", "test": "enzyme activity, inhibitor, ATP luminescence", "conditions": "0.1 µM", "inhibition [%]": 51}
{"Structure (SMILES)": "CN(C)C(=O)N[C@H]1CC[C@H](CCN2CCN(c3cccc(Cl)c3Cl)CC2)CC1", "target": "DRD2", "test": "cell-free assay", "conditions": "10 µM", "inhibition [%]": 101}
{"Structure (SMILES)": "O=C1NCCCc2c(O)cccc21", "target": "PARP16", "test": "enzyme activity, inhibitor", "conditions": "10 µM", "inhibition [%]": 0}
{"Structure (SMILES)": "O=C(Nc1ccc(S(=O)(=O)N2CCC(Cl)CC2)cc1)c1ccc([N+](=O)[O-])o1", "target": "NPY1R", "test": "ligand displacement, radioligand", "conditions": "10 µM", "inhibition [%]": 7}
{"Structure (SMILES)": "OC(CNCc1cccc(Oc2nnnn2-c2ccccc2)c1)c1ccccc1 (stereo not shown)", "target": "DRD2", "test": "enzyme activity, inhibitor", "conditions": "10 µM", "inhibition [%]": 35.6}
{"Structure (SMILES)": "CCCN1CCCn2c1nc1c2c(=O)n(C)c(=O)n1C", "target": "ADORA3", "test": "ligand displacement, radioligand", "conditions": "10 µM, cell membranes", "inhibition [%]": 10}
{"Structure (SMILES)": "CCOCCNC(=O)NC12CC3CC(CC(C3)C1)C2", "target": "ephB (Mycobacterium tuberculosis, UniProt I6YC03)", "test": "enzyme activity, inhibitor", "conditions": "10 nM", "inhibition [%]": 8.7}
{"Structure (SMILES)": "O=C(c1ccc(F)cc1)N(Cc1ccccc1)C1CCCCC1", "target": "ADORA3", "test": "cell-free assay", "conditions": "10 µM", "inhibition [%]": 4}
{"Structure (SMILES)": "C#CCN1CCCn2c1nc1c2c(=O)n(C)c(=O)n1C", "target": "ADORA3", "test": "ligand displacement, radioligand", "conditions": "10 µM, cell membranes", "inhibition [%]": 11}
{"Structure (SMILES)": "[N-]=[N+]=N[C@@H](CC(=O)NO)Cc1ccc2ccccc2c1", "target": "Endoplasmic reticulum aminopeptidase 2 (ERAP2, Homo sapiens, UniProt Q6P179)", "test": "enzyme activity, inhibitor, fluorescence", "conditions": "300 µM", "inhibition [%]": 24}
{"Structure (SMILES)": "C=CCn1c(SCC(=O)NC2=NN(c3ccccc3)C(=O)C2)nnc1-c1cccs1", "target": "DRD2", "test": "enzyme activity, inhibitor", "conditions": "10 µM", "inhibition [%]": -12.8}
{"Structure (SMILES)": "CN1CCCn2c1nc1c2c(=O)n(C)c(=O)n1C", "target": "ADORA3", "test": "ligand displacement, radioligand", "conditions": "10 µM, cell membranes", "inhibition [%]": 3}
{"Structure (SMILES)": "CC(=O)c1nn(CC(=O)N2C[C@H](F)C[C@H]2C(=O)Nc2cccc(Br)n2)c2ccc(-c3cnc(C)nc3)cc12", "target": "Neutrophil elastase (ELANE, Homo sapiens, UniProt P08246)", "test": "enzyme activity, inhibitor", "conditions": "10 µM", "inhibition [%]": 0.7}
{"Structure (SMILES)": "Cc1ccc(Nc2nccc(N(C)c3ccc4c(C)n(C)nc4c3)n2)cc1S(N)(=O)=O", "target": "Dual specificity mitogen-activated protein kinase kinase 4 (Map2k4, Mus musculus, UniProt P47809)", "test": "enzyme activity, inhibitor", "conditions": "10 µM", "inhibition [%]": 63}
{"Structure (SMILES)": "O=C1N=C(N2CCCCN2)S/C1=C\\c1ccc(F)cc1O", "target": "NPY1R", "test": "ligand displacement, radioligand", "conditions": "10 µM", "inhibition [%]": "< 10"}
{"Structure (SMILES)": "CC(O)c1ccc(-c2ccc(CNCCc3c[nH]c4ccccc34)o2)cc1 (stereo not shown)", "target": "DRD2", "test": "enzyme activity, inhibitor", "conditions": "10 µM", "inhibition [%]": 36.8}
{"Structure (SMILES)": "CNCc1ccc(-c2cc(-c3nc(-c4ccc(S(=O)(=O)C(C)C)cc4)cnc3N)on2)cc1", "target": "Blk", "test": "enzyme activity, inhibitor", "conditions": "2 µM", "inhibition [%]": 36}
{"Structure (SMILES)": "CCN(CC)CCNC(=O)c1c(C)[nH]c(/C=C2\\C(=O)Nc3ccc(F)cc32)c1C", "target": "Blk", "test": "enzyme activity, inhibitor", "conditions": "10 µM", "inhibition [%]": 83}
{"Structure (SMILES)": "Cc1ccc(C(CS(=O)(=O)c2ccccc2)=NNC2=NC(=O)C(=NNc3ccc([N+](=O)[O-])cc3)S2)cc1", "target": "BRAF V600E", "test": "enzyme activity, inhibitor, ATP luminescence", "conditions": "10 µM", "inhibition [%]": 89}
{"Structure (SMILES)": "COc1cc2c(cc1OC)-c1nnnn1CCC2", "target": "PARP16", "test": "enzyme activity, inhibitor", "conditions": "10 µM", "inhibition [%]": 83}
{"Structure (SMILES)": "CC(C)(C)c1nc(-c2cccc(NS(=O)(=O)c3c(F)cccc3F)c2F)c(-c2ccnc(N)n2)s1", "target": "BRAF V600E", "test": "enzyme activity, inhibitor, ATP luminescence", "conditions": "10 µM", "inhibition [%]": 95}
{"Structure (SMILES)": "CC(O)c1ccc(-c2ccc(CNCCc3ccc(S(N)(=O)=O)cc3)o2)cc1 (stereo not shown)", "target": "DRD2", "test": "enzyme activity, inhibitor", "conditions": "10 µM", "inhibition [%]": 22.1}
{"Structure (SMILES)": "C[C@@]1(c2cccc(Nc3ccc(C4CC4)nc3)c2Cl)CC(=O)N(C2CCOCC2)C(=N)N1", "target": "Beta-secretase 1 (BACE1, Homo sapiens, UniProt P56817)", "test": "enzyme activity, inhibitor, FRET", "conditions": "10 µM", "inhibition [%]": 52}
{"Structure (SMILES)": "Cc1ccc(C(CS(=O)(=O)c2ccccc2)=NNC(N)=S)cc1", "target": "BRAF V600E", "test": "enzyme activity, inhibitor, ATP luminescence", "conditions": "0.1 µM", "inhibition [%]": 46}
